ChEMBL document CHEMBL1128532, “Antidiabetic agents: a new class of reversible carnitine palmitoyltransferase I inhibitors” (J Med Chem, 1995)
Where “and” joins values, the source holds several entries; their conditions need not be identical. Equal entries are not always repeated.

What was measured:
[1] = organism: Rattus norvegicus; assay: Inhibition of production of ketones in rat liver hepatocytes from 18 hr fasted rats; type: functional; details: Hepatocyte
In short: (§1)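 Fatty acid oxidation was read as the fall in ketone production, tested in rat liver homogenates and in hepatocytes isolated from 18 h fasted rats. IC50 ± SE was taken from concentration-response data. Where no reasonable dose response was seen, the highest dose tested is given instead.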

[2] = organism: Rattus norvegicus; assay: Inhibition of production of ketones in rat liver homogenates; type: functional; in short: as §1
[3] = test system: Rattus norvegicus; assay: Blood glucose level in NIDDM rats after 11 days of treatment at a dose 32.9 mg/kg/d Blood samples taken 6 hr post-dose in a 6 hr fasted state; type: functional
In short: (§2)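 NIDDM model: fat-fed, low-dose streptozotocin-treated rats. Oral gavage once daily for 11 days at 0 to 87.5 mg/kg/d. Blood sampled 6 h post-dose, with rats in a 6 h fasted state. Blood glucose reported in mg/dL as mean ± error. Significance tested against vehicle control (p<0.05, p<0.01).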

[4] = organism: Rattus norvegicus; assay: Blood glucose level in NIDDM rats after 11 days of treatment Blood samples taken 6 hr post-dose in a 6 hr fasted state.; type: functional; in short: as §2
[5] = test system: Rattus norvegicus; assay: Blood glucose level in NIDDM rats after 11 days of treatment at a dose 21.9 mg/kg/d Blood samples taken 6 hr post-dose in a 6 hr fasted state; type: functional; in short: as §2
[6] = test system: Rattus norvegicus; assay: Blood glucose level in NIDDM rats after 11 days of treatment at a dose 0 mg/kg/d Blood samples taken 6 hr post-dose in a 6 hr fasted state; type: functional; in short: as §2
[7] = target: T1, Carnitine O-palmitoyltransferase 1, liver isoform (Rattus norvegicus, UniProt P32198); assay: In vitro inhibition of carnitine palmitoyltransferase I with respect to palmitoyl CoA in rat
T1 sequence (P32198 whole entry): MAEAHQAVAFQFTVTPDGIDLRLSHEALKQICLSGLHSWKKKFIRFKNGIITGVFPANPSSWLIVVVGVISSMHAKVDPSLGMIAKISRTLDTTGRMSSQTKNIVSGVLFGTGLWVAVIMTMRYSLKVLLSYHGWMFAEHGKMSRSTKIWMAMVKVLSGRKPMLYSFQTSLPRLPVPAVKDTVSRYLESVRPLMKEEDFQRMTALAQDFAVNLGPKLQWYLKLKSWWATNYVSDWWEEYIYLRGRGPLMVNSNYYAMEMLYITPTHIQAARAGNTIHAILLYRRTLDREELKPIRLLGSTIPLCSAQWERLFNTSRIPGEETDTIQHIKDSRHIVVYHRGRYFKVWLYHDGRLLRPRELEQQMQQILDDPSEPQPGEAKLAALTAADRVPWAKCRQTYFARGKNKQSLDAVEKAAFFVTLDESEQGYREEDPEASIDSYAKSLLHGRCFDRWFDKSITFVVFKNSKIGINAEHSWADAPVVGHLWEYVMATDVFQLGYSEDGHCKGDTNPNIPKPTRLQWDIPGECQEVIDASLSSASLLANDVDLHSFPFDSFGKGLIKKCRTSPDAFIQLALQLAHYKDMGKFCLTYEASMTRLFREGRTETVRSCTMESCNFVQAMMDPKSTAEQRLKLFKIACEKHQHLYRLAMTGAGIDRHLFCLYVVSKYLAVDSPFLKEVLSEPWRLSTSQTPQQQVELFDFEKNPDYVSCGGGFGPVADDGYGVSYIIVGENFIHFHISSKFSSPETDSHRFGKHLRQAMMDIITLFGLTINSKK

[8] = test system: Rattus norvegicus; assay: Blood glucose level in NIDDM rats after 11 days of treatment at a dose 21.9 […] Blood samples taken 6 hr post-dose in a 6 hr fasted state; type: functional; in short: as §2

| SMILES | IC50 [1] [µM] | IC50 [2] [µM] | further results |
| --- | --- | --- | --- |
| CCCCCCCCCCCCCCOP(=O)([O-])N[C@H](CC(=O)O)C[N+](C)(C)C | 46 | 24 | – |
| CCCCCCCCCCCCCCCP(=O)([O-])O[C@H](CC(=O)O)C[N+](C)(C)C | 3 | 36 | – |
| CCCCCCCCCCCCCCP(=O)([O-])CC(CC(=O)O)C[N+](C)(C)C (configuration not stated) | > 300 | > 300 | – |
| CCCCCCCCCCCCCCCC(=O)NC(CC(=O)[O-])C[N+](C)(C)C (configuration not stated) | 1.2 | 1.3 | – |
| CCCCCCCCCCCCCCCP(=O)([O-])NC(CC(=O)O)C[N+](C)(C)C (configuration not stated) | > 300 | > 100 | – |
| CCCCCCCCCCCCCCOP(=O)([O-])O[C@@H](CC(=O)O)C[N+](C)(C)C | 220 | > 300 | – |
| CCCCCCCCCCCCCCCP(=O)([O-])O[C@@H](CC(=O)O)C[N+](C)(C)C | > 300 | > 100 | – |
| CCCCCCCCCCCCCCOP(=O)([O-])O[C@H](CC(=O)O)C[N+](C)(C)C | 3.4 | 28 | Glucose level [3]: 179 mg/dL and 93 mg/dL; Glucose level [4]: 197 mg/dL; Glucose level [5]: 164 mg/dL; Glucose level [6]: 197 mg/dL; Ki [7]: 3.6 µM; Glucose level [8]: 164 mg/dL |
